# NOD2 RIPK2 PPI: inhibitors of human NOD2-RIPK2 interaction; AID 624267; CHO BLA complementation NOD2-RIPK2, CCF4 ratio; inhibition, % at 4.98 µM; O43353; actives 0.38% (n = 360,000); in the data active means inhibition above about 21%
# TLR4-MyD88 BLA: TLR4-MyD88 interaction inhibition in cells; O00206+Q99836; inhibition, % at 8.4 µM; HeLa CL3-4 TLR4/MyD88 BLA complementation, FRET ratio; AID 861; actives 0.18% (n = 200,000); in the data active means inhibition above about 25%
# UPR XBP1 act: adaptive UPR (XBP1) activation | CHO-XBP1 luciferase reporter, IRE1-XBP1 UPR activation, luminescence; percent of tunicamycin response, DMSO as zero | activation, % at 20 µM | actives 0.33% (n = 330,000);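 active means versus positive control, 20 µM dose yields 30% or more activation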
#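 Material – CHO cell line with stable XBP1 luciferase reporter · Buffer or medium – F12 plus 10% FBS · Compound – single point, 20 µM final compound, 1% DMSO · Schedule – 16-18 h cell attachment at 37 °C, then 6 h compound exposure · Signal – Steady-Glo luminescence read · Benchmarks – high control tunicamycin 10 µg/mL final, low control DMSO vehicle only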
# CHOP inhibitor: blocks CHOP induction under ER stress; CHO-K1 CHOP-promoter luciferase, tunicamycin-induced, 15-18 h; inhibition, % at 10 µM; actives 3.8% (n = 220,000); AID 2732;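 active means compounds that reduced the stress-induced luciferase reporter signal by more than about 70% of percent inhibition, limit read from the data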
# TLR9-MyD88 block: TLR9-MyD88 interaction inhibition. AID 504734. actives 0.21% (n = 340,000). inhibition, % at 4.98 µM. CHO BLA complementation TLR9-MyD88, CCF4 FRET ratio. Q9NR96+Q99836;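 active means inhibition above the mean over all tested compounds plus 3 SD, cut at about 21% in these data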
# Target sequence (Q99836 whole entry, looked up): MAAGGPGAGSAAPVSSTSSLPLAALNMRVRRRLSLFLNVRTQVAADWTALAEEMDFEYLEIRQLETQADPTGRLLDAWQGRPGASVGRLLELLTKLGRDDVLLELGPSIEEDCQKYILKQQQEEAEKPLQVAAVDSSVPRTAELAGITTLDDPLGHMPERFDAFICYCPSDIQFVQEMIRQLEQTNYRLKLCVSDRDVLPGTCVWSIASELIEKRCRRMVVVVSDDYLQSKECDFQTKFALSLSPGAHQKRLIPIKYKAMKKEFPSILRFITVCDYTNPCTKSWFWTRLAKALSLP
# Target sequence (Q9NR96 whole entry, looked up): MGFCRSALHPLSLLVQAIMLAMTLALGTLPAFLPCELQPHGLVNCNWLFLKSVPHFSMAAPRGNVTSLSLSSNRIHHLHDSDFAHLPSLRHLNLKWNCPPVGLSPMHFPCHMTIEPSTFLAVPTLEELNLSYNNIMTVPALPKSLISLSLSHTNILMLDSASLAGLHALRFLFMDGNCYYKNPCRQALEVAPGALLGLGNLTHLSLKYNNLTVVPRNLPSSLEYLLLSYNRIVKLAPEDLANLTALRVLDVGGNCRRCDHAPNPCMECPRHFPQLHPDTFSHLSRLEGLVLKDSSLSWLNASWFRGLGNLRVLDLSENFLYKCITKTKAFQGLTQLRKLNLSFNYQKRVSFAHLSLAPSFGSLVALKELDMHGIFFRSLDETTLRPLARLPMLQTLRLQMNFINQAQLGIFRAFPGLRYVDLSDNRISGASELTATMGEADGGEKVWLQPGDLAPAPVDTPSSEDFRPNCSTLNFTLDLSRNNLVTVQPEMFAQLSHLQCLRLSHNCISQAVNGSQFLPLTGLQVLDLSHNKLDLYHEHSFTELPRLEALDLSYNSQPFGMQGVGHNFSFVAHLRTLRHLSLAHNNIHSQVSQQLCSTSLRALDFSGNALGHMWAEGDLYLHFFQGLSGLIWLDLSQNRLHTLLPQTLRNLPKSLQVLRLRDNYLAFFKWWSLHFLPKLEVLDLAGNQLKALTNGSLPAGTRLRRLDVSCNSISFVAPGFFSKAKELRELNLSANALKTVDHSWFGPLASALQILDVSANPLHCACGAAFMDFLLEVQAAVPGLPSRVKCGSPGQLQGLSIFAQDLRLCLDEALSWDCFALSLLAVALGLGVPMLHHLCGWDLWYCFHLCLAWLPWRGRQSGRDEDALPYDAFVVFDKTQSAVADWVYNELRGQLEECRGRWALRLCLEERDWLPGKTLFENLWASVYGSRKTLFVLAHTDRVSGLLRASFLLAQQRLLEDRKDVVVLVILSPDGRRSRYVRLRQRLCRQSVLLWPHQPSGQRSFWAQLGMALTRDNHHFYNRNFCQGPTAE
# UPR CHOP act: apoptotic UPR (CHOP) activation. CHO-CHOP luciferase reporter, luminescence; percent of tunicamycin response over DMSO baseline. actives 0.34% (n = 330,000). activation, % at 10 µM;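 active means at 10 µM dose, activation of 40% or more, normalized to positive control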
#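 Evaluation: % reporter activation, DMSO baseline versus tunicamycin full activation; System: CHO-CHOP luciferase reporter cell line; Input: 500 cells/well; Incubation: 6 h compound treatment, 37 °C; Measured by: Steady-Glo luciferase luminescence; Dosing: one dose, 10 µM in 0.5% DMSO; Buffer or medium: F12 medium, 10% FBS; Benchmarks: positive tunicamycin 10 µg/mL, negative DMSO alone.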
# CHOP inh conf: confirmation of CHOP induction inhibitors; actives 45% (n = 2,100); CHO-CHOP promoter luciferase reporter, tunicamycin-induced, luminescence; inhibition, % at 10 µM; AID 504437; shares compounds with CHOP inhibitor;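 active means mean of three repeat readings of reporter signal inhibition above a set limit, cut at about 70% in these data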
# CHOP UPR conf: apoptotic UPR (CHOP) activation, confirmed; shares compounds with UPR CHOP act; CHO-CHOP cells, CHOP-luciferase reporter luminescence; percent of tunicamycin response, DMSO as zero; activation, % at 10 µM; actives 64% (n = 1,000); in the data active means activation above about 33%
# XBP1 UPR conf: adaptive UPR (XBP1) activation, confirmed; activation, % at 20 µM; actives 63% (n = 1,000); shares compounds with UPR XBP1 act; CHO-XBP1 IRE1-XBP1 luciferase reporter, luminescence;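 active means reporter signal at least 30% of the positive control's activation in two or more of four replicate wells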
# A number is an active result; . = inactive; / = not tested or not shown. The sample as a whole holds a higher share of hits than the screen did.
SMILES,NOD2 RIPK2 PPI,TLR4-MyD88 BLA,UPR XBP1 act,CHOP inhibitor,TLR9-MyD88 block,UPR CHOP act,CHOP inh conf,CHOP UPR conf,others
CCCCCC(=O)N1C[C@H](n2cc(-c3ccc(F)cc3)nn2)[C@@H](O)C[C@@H]1c1ccc(OC)cc1,.,/,/,/,.,/,/,/,
CCN1CCN(Cc2ccc(NC(=O)c3ccc(C)c(NC(=O)c4c[nH]c5cc(C(F)(F)F)ccc5c4=O)c3)cc2C(F)(F)F)CC1,.,/,.,104,.,68,114,.,
COCCN1C(=O)COc2ccccc2C1C(=O)NC1CCCC1 (configuration not stated),.,/,/,/,/,/,/,/,
CC1=NOC(=O)/C1=C\c1ccc(-c2cc(Cl)ccc2Cl)o1,.,.,.,114,.,69,.,.,
Oc1ccccc1-n1c(-c2ccccc2)ccc1-c1ccccc1,.,/,.,104,.,.,119,/,
Cc1ccc(Cn2ncc(Cl)c(Cl)c2=O)cc1,.,.,.,107,.,42,.,.,
CCSc1nc2c(c(=O)[nH]c(=O)n2C)n1CC(O)COc1ccccc1 (configuration not stated),.,.,.,.,.,.,/,/,
CCOC(=O)c1ccc(-c2c(-c3ccccc3OC)oc3ccccc23)cc1F,.,/,.,/,.,.,/,/,
CCOc1cc(C=C(C(=O)OC)C(=O)OC)ccc1OCc1ccc([N+](=O)[O-])cc1,.,.,.,99,.,220,.,242,
Cc1ccc(-c2cc(NC(=O)CCl)n(-c3ccccc3)n2)cc1,.,.,.,/,.,82,.,99,
NCCOc1ccc(C23CC4CC(CC(C4)C2)C3)cc1,.,.,97,105,.,.,.,/,XBP1 UPR conf=93
CSc1ccccc1NC(=O)COc1ccc(Cl)cc1Cl,.,.,.,.,.,.,/,/,
CC(=O)c1cccc(-c2ccnc3c2CC(C(=O)Nc2ccc4c(c2)OCO4)O3)c1 (configuration not stated),.,/,/,/,/,/,/,/,
Cc1cc(N2CCN(C)CC2)ccc1NC(=O)c1cccc(S(=O)(=O)N2CCc3ccccc3C2)c1,.,.,34,104,.,.,.,/,XBP1 UPR conf=.
O=Cc1ccc(N2CCN(S(=O)(=O)c3ccc4c(c3)CC(=O)N4)CC2)cc1,.,/,/,/,/,/,/,/,
COc1ccccc1-c1cc(C(F)(F)F)nc(S(=O)(=O)CCCC(=O)N2CCOCC2)n1,.,.,.,/,.,.,.,/,
CN(C)C(=O)CCc1ccc2c3c([nH]c2c1)[C@]1(CCC2CCCC2)[C@@H](C(=O)N2CCOCC2)C[C@H](CC(=O)NCCC2=CCCCC2)C(=O)N1CC3,.,/,.,/,.,.,/,/,
CCc1ccc(C(=O)/C=C/Nc2ccc(S(=O)(=O)Nc3cnc4ccccc4n3)cc2)cc1,.,/,.,101.4,.,.,.,/,
Cc1c(Cc2ccccc2)c(=O)n2c([nH]c3ccccc32)c1C#N,.,/,.,.,.,.,/,/,
Cc1ccc(-c2nc(-c3ccccn3)no2)cc1,.,.,.,/,.,.,124,/,
Cc1cnc(NS(=O)(=O)c2ccc(N)cc2)nc1-c1ccccc1O,.,/,/,/,.,/,/,/,
Cc1cccc2cc3c(N)c(C(=O)Nc4ccc(N5CCOCC5)cc4)sc3nc12,.,.,.,.,.,.,/,/,
CC(C(=O)NC1=NCCS1)N1C(=O)c2ccccc2C1=O (configuration not stated),.,.,.,.,.,.,/,/,
Cc1cc(NC(=O)CCS(=O)(=O)c2nc(-c3ccccc3)cc(C(F)(F)F)n2)no1,23,/,.,/,.,138,.,466,
Cc1cc(C)c(N(C(=O)Cn2nnc3ccccc32)C(C(=O)NC(C)(C)C)c2ccsc2)c(C)c1 (configuration not stated),.,.,.,.,.,.,/,/,
SMILES,NOD2 RIPK2 PPI,TLR4-MyD88 BLA,UPR XBP1 act,CHOP inhibitor,TLR9-MyD88 block,UPR CHOP act,CHOP inh conf,CHOP UPR conf,others
Cc1ccc(S(=O)(=O)N(C)c2ccc(C(=O)NC3CCCCC3)cc2)cc1,.,/,/,/,.,/,/,/,
CCC(=O)N1CCCC(C)(C(=O)NS(=O)(=O)c2ccccc2Cl)C1 (configuration not stated),.,/,/,/,/,/,/,/,
CC1CCc2cc(F)ccc2N1C(=O)CSc1nnc2c(n1)[nH]c1ccc(F)cc12 (configuration not stated),.,.,67,101,.,.,110,/,XBP1 UPR conf=51
CC(=O)Nc1ccc(-c2cc(NC(C)=O)n(-c3ccccc3)n2)cc1,.,.,.,.,.,.,/,/,
O=C(C[C@@H]1CC[C@@H]2[C@H](COC[C@H](O)CN2C(=O)Nc2ccc(F)cc2)O1)NCCc1ccncc1,.,/,/,/,/,/,/,/,
CC1=C(C(=O)N2CCOCC2)CC(CC(=O)NCCN2CCOCC2)C(=O)N1Cc1ccc(F)cc1 (configuration not stated),.,/,/,/,.,/,/,/,
Cc1ccc(Sc2ccc(/C=C3/C(=O)NN(c4ccccc4)C3=O)o2)cc1,.,/,.,98,.,44,.,40,
CC(=O)Nc1ccc(NC2=C(Cl)C(=O)c3ccccc3C2=O)cc1,/,.,.,104,/,45,.,.,
O=C1NN(c2ccccc2)C(=O)/C1=C/c1ccc(Sc2ccc(Cl)cc2)o1,.,/,.,98,.,61,78,43,
Cc1ccccc1OCc1n(CC(=O)OC2CC(C)CCC2C(C)C)c2ccccc2[n+]1C (configuration not stated),.,.,45,108,.,.,137,/,XBP1 UPR conf=.
O=C(/C=C/Sc1ccc(C(F)(F)F)cn1)c1ccccc1,.,/,.,104,.,84,.,47,
COc1cccc(C(=O)C(C#N)=C(SC)SC)c1,.,/,.,102,.,119,118,.,
CC(C)Oc1ccc(CNC(=S)N/N=C/c2ccc([N+](=O)[O-])cc2)cc1,.,.,.,98.1,.,.,101.6,/,
CCOC(=O)C1=C(Cc2ccc(Cl)cc2)C(=O)c2ccccc2C1=O,29,.,.,107,.,118,.,37,
O=c1c2ccccc2sn1-c1cccc(Cl)c1,.,/,/,/,.,/,/,/,
Cc1nnc(N2C(=O)c3oc4ccccc4c(=O)c3C2c2ccco2)s1 (configuration not stated),.,.,.,.,.,.,/,/,
O=C1CC(c2cccc(Cl)c2)CC(O)=C1C=Nc1cccc(Cl)c1 (configuration not stated),.,.,.,99,.,52,72,.,
Cn1c(-c2cccc(OCc3ccccc3)c2)nc2c1c(=O)[nH]c(=O)n2Cc1ccccc1,.,.,.,106,.,76,79,144,

# Screening data as filed in PubChem.
